Assay results gathered from unrelated publications.
Lines come from different studies, so protocols differ.
Organism: Staphylococcus aureus
Effect on: microbial killing

Compound | technique | strain | time | setting | MBC
O=C1NC(=S)N/C1=C\c1c2ccccc2c(-c2ccc(N(c3ccccc3)c3ccccc3)cc2)c2ccccc12 | broth dilution | ATCC6538 |  |  | > 1000 µg/mL
COc1cc(NC(C)CCCNC(=O)c2ccncc2C(=O)NCCCC(C)Nc2cc(OC)cc3ccc(C(C)(C)C)nc23)c2nc(C(C)(C)C)ccc2c1.Cl (stereo not shown) |  | ATCC43300 MRSA |  | drug-resistant strain | 10 to 20 µg/mL
CC(=O)NC[C@H]1CN(c2ccc(N3CCOCC3)c(F)c2)C(=O)O1 | broth dilution | MRSA NRS119 |  | drug-resistant strain | 64 µM
CCCCCCCCCCCCCC#CC(=O)O |  |  |  |  | 7.8 µg/mL
O=C1NC(=S)N/C1=C\c1ccc(-c2ccc(N(c3ccccc3)c3ccccc3)cc2)c2ccccc12 | broth dilution | ATCC25923 |  |  | > 1000 µg/mL
CCCCCC(=O)Oc1c(C)c(O)c(C(=O)/C=C/c2ccccc2)c(OC)c1C | broth dilution | ATCC25923 |  |  | > 5000 µg/mL
CCOC(=O)c1c(N)csc1-c1cn(-c2ccccc2)nc1-c1ccc(C)cc1 | broth dilution |  |  |  | 0.125 µg/mL
CCCCCOc1c(OC)cc(NC(C)CCCNC(=S)NCCCC(C)Nc2cc(OC)c(OCCCCC)c3c(CC)ccnc23)c2nccc(CC)c12.Cl.Cl (stereo not shown) |  | ATCC43300 MRSA |  | drug-resistant strain | 10 to 20 µg/mL
CC1CCN(CCCN2/C(=C/c3cc[n+](C)c4ccccc34)Sc3ccccc32)CC1.[I-] |  | ATCC29213 |  |  | 16 µg/mL
N#CC(=Cc1ccccc1O)C1=NC(=O)C(=Cc2cn(-c3ccccc3)nc2-c2ccccc2)S1 | broth dilution |  |  |  | 0.5 µg/mL
O=C(O)CN1C(=O)/C(=C/c2ccc(-c3ccc(N(c4ccccc4)c4ccccc4)cc3)c3ccccc23)NC1=S | broth dilution | ATCC43300 |  |  | > 1000 µg/mL
CCn1cc(C(=O)O)c(=O)c2cc(F)c(N3CCNCC3)cc21 | broth dilution | ATCC6538 |  |  | 2 µM
O=[N+]([O-])c1ccc(-c2nc3cccc(O)c3[nH]2)o1 |  | ATCC33591 |  |  | 2 µg/mL
COc1c(C)c(OC(=O)c2ccc(C)cc2)c(C)c(O)c1C(=O)/C=C/c1ccccc1 | broth dilution | ATCC25923 |  |  | > 5000 µg/mL
O=C(O)CN1C(=O)/C(=C/c2ccc(-c3ccc(N(c4ccccc4)c4ccccc4)cc3)c3ccccc23)SC1=S | broth dilution | ATCC43300 |  |  | > 1000 µg/mL
COc1c(C)c(OCc2ccccc2)c(C)c(O)c1C(=O)/C=C/c1ccccc1 | broth dilution | ATCC25923 |  |  | > 5000 µg/mL
COc1cc(Cc2cnc(N)nc2N)cc(OC)c1OC | broth dilution |  | 48 h |  | 2 µg/mL
O=C(O)CN1C(=O)/C(=C/c2c3ccccc3c(-c3ccc(N(c4ccccc4)c4ccccc4)cc3)c3ccccc23)SC1=S | broth dilution | ATCC6538 |  |  | > 1000 µg/mL
COc1c(C)c(OS(=O)(=O)c2ccc3ccccc3c2)c(C)c(OS(=O)(=O)c2ccc3ccccc3c2)c1C(=O)/C=C/c1ccccc1 | broth dilution | ATCC25923 |  |  | > 5000 µg/mL
O=C1NC(=S)S/C1=C\c1ccc(-c2ccc(N(c3ccccc3)c3ccccc3)cc2)cc1 | broth dilution | ATCC43300 |  |  | > 1000 µg/mL
COc1c(C)c(OC(=O)c2ccccc2)c(C)c(O)c1C(=O)/C=C/c1ccccc1 | broth dilution | ATCC25923 |  |  | > 5000 µg/mL
O=C(O)CN1C(=O)/C(=C/c2ccc(-c3ccc(N(c4ccccc4)c4ccccc4)cc3)cc2)NC1=S | broth dilution | ATCC25923 |  |  | 3.9 µg/mL
C=CCOc1c(C)c(O)c(C(=O)/C=C/c2ccccc2)c(OC)c1C | broth dilution | ATCC25923 |  |  | > 5000 µg/mL
O=C1NC(=S)S/C1=C\c1ccc(-c2ccc(N(c3ccccc3)c3ccccc3)cc2)c2ccccc12 | broth dilution | ATCC43300 |  |  | > 1000 µg/mL
CCCCCCCC(=O)Oc1c(C)c(O)c(C(=O)/C=C/c2ccccc2)c(OC)c1C | broth dilution | ATCC25923 |  |  | > 5000 µg/mL
